Screens: PubChem, Broad Institute
GSIS activator – primary screen for activators of insulin secretion dependent on glucose, INS-1E cells, GLuc reporter luminescence | activation, % at 16.6 µM | 370,000 compounds, 0.61% hits | AID 743287 | INS-1E GLuc reporter insulin secretion, 2-3 h;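 active means lowest replicate activation of at least 40%, so every replicate reaches that level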;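 further: 0% = median of neutral control wells and 100% = median of IBMX positive control wells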
PAX8 inh HTS – inhibitors of PAX8 transcriptional activity in RMG-I cells; RMG-I TPO-luciferase reporter, SteadyGlo, 24 h; inhibition, % at 12.6 µM; AID 652154; 360,000 compounds, 1.2% hits;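 active means mean replicate inhibition at least 60% with every replicate also reaching 60%; inconclusive means only one of the two criteria is met; inactive means mean below 60% and not all replicates reaching 60%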;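 further: luciferase light reporting Pax8 driven TPO promoter activity; plate controls were median of neutral control wells for no effect and mitoxantrone controls for full effect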
MLL AF4-AF9 inh – inhibitors of human MLL-AF4/AF9 interaction | inhibition, % at 10 µM | AlphaScreen, biotin-AF4 peptide binding to FLAG-AF9 | P42568 | 350,000 compounds, 0.47% hits | AID 651704;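 active means every replicate reaching a set inhibition limit, whatever the replicate mean, cut at about 25% in these data; inconclusive means mean inhibition reaches that limit but some replicates miss it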;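 further: 0% = plate neutral control median and 100% = total signal loss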
Target sequence (P42568 whole entry, looked up): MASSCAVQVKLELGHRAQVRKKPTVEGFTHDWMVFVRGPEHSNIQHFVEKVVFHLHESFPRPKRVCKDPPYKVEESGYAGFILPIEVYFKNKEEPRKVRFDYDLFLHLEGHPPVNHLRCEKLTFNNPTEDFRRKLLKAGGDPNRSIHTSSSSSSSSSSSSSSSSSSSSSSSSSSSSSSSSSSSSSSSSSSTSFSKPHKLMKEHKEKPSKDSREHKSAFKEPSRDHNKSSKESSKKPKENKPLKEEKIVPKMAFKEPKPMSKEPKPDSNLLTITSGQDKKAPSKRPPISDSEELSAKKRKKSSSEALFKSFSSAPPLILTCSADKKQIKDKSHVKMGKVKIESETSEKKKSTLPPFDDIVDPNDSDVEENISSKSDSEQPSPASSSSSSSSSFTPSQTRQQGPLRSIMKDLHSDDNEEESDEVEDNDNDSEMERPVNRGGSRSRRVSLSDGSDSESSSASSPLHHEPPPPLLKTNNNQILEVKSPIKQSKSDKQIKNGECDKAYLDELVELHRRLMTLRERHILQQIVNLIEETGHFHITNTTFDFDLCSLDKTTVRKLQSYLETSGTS
EWS-Fli inh – blocks EWS/Fli oncoprotein-driven transcription; A673 NR0B1-luciferase reporter, viability-normalised; inhibition, % at 12.6 µM; 350,000 compounds, 0.67% hits; AID 651661;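 active means mean inhibition of at least 50% after viability correction, with every replicate also passing that limit; inconclusive means mean reaches 50% but only one of two replicates passes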;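 further: firefly luciferase signal divided by Alamar Blue viability fluorescence both relative to DMSO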
XiGFP reactiv – reactivates the inactive X chromosome in mouse fibroblasts. AID 743238. activation, % at 7.58 µM. 360,000 compounds, 0.055% hits. XiGFP mouse fibroblasts, % GFP-positive cells imaging, 3 d; cells co-treated with 5-aza-dC sensitizer; scaled so ellipticine positive control = 100%;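 active means mean normalized replicate activation at least 10% and every replicate at or above 10%; inconclusive means only one of the two criteria met; inactive means mean below 10% and not all replicates reach 10%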;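 further: 0% = median of on-plate neutral control wells and 100% = ellipticine 6 µM median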
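Material: XiGFP fibroblasts, SV40-immortalized. Buffer or medium: DMEM plus 5-aza-dC sensitizer. Compound: single concentration per compound, delivered by pin transfer. Times: 3 days compound exposure. Controls: ellipticine 6 µM.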
PGC1a acetyl inh – modulators of PGC1a acetylation | U2OS PGC1a acetylation, AlphaScreen anti-acetyl-lysine; with virally co-expressed GCN5 acetyltransferase | inhibition, % at 15.6 µM | 350,000 compounds, 0.17% hits;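 active means every replicate shows inhibition of at least 40%; inconclusive means mean inhibition at least 40% but some replicate below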;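 further: 0% = neutral control wells and 100% = positive control wells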
Numbers without * were called inactive; u = inconclusive; x = no result given; ! = not active in a repeat. Shown are actives, neighbours in structure and some others; about 2.1% of the full set was active somewhere.

SMILES	GSIS activator	PAX8 inh HTS	MLL AF4-AF9 inh	EWS-Fli inh	XiGFP reactiv	PGC1a acetyl inh
CCCN1CCC(=O)N([C@H](CN=[N+]=[N-])Cc2ccccc2)CC1	-7.0	-7.6	42.8*	-4.8	0.0	-11.2
CCOC(CCn1c(SCC(=O)NC2CCCC2)nc2ccccc2c1=O)OCC	4.5	0.3	-2.0	2.8	0.2	x
CCOC(=O)c1[nH]c(C)c(C(=O)OCC(=O)NC(C)c2ccc(F)cc2)c1C (centres undefined)	9.8	28.0	0.4	54.1*	0.2	-4.5
COC(=O)/C(=N/Nc1ccccc1)N1CCCc2ccccc21	9.1	24.1	36.9*	-10.3	0.0	4.8
COC(=O)C[C@@H]1CC[C@H]2[C@@H](COc3ccc(NS(=O)(=O)c4ccccc4Cl)cc3C(=O)N2C)O1	0.0	19.6	-0.3	-0.2	-0.1	x
COc1ccccc1-c1csc2ncnc(Sc3nnnn3C)c12	20.9	18.4	-2.2	9.9	-0.1	-0.8
N#CC1=C(N)Oc2n[nH]c(-c3ccc(F)cc3)c2C1c1cccnc1 (centres undefined)	56.2*	x	x	x	x	-0.2
O=C(CN1C(=O)NC(Cc2c[nH]c3ccccc23)C1=O)NCCc1ccccc1 (centres undefined)	103.4*	5.5	-1.8	12.5	0.1	x
CCc1onc(C)c1C(=O)Nc1ccc(N2CCOCC2)cc1	41.5*	-9.7	0.8	-12.5	0.1	2.0
CC(=O)NCCNC(=O)C1(C)Cc2c(-c3ccccc3)ccnc2O1 (centres undefined)	0.7	2.1	-1.9	-2.0	0.1	x
Cn1cc(/C=C(\C(=O)O)C(C(=O)O)=C2CCCCC2)c2ccccc21	-0.1	94.9*	-0.8	8.0	0.0	9.6
COc1cccc(NC(=O)N2[C@@H]3CNC[C@H]2C3c2ccc(/C=C/c3ccccc3)cc2)c1 (some centres undefined)	-19.0	x	21.0	x	0.2	-4.5
O=C(O)c1ccccc1SC1CC(=O)N(c2ccccc2)C1=O (centres undefined)	21.1	-10.8	x	x	-0.1	x
O=C(C[C@H]1C[C@@H]2c3cc(NC(=O)c4ccc5c(c4)OCO5)ccc3O[C@@H]2[C@H](CO)O1)NCc1ccccn1	26.5	-20.7	6.2	-3.7	0.0	4.9
COCC(=O)Nc1c(C(=O)Nc2ccccc2OC)oc2ccccc12	24.0	x	x	x	x	-1.3
C[C@@H]1CN([C@H](C)CO)C(=O)c2cc(N(C)C)ccc2O[C@@H]1CN(C)Cc1ccc(Cl)c(Cl)c1	-25.5	23.3	27.9*	-6.7	-0.7	-18.5
Cc1c(OCC(=O)N(C)c2ccccc2)ccc2c3c(c(=O)oc12)CCC3	-5.0	-19.2	31.9*	-4.9	0.2	x
O=C(NCCN1CCN(C(=O)c2ccccc2Cl)CC1)C(=O)NCc1ccccc1	159.8*	-4.4	-2.6	-3.3	0.3	x
O=[N+]([O-])c1ccc(-c2ccc(/C=N/Nc3nc(N4CCCC4)nc(N4CCCC4)n3)o2)cc1	10.4	-2.1	-1.1	39.6	0.0	-0.5
C[C@H](CO)N1C[C@H](C)[C@H](CN(C)Cc2ccc(-c3ccccc3)cc2)OCc2ccccc2-c2ccccc2C1=O	-12.1	15.7	0.1	x	0.0	-22.1
C[C@H]1CN([C@@H](C)CO)C(=O)c2cccc(NS(C)(=O)=O)c2O[C@@H]1CN(C)CC1CCCCC1	9.6	3.1	-0.9	-2.5	0.2	-9.2
CCOC(=O)c1ccc(N=NN(C)C)cc1	x	-93.6	1.1	-59.4	0.0	x
Nc1nnnn1/N=C/C(Br)=C/c1ccccc1	x	93.0*	x	x	x	-42.8
COc1ccccc1CN1CC(C(=O)NCCCc2ccc(F)cc2)CCC1=O (centres undefined)	10.5	5.7	42.2*	1.8	0.1	-6.1
C=CCN1C(=O)[C@]2(O[C@H](CCn3cc([C@H](O)c4ccccc4)nn3)[C@@H]([Si](C)(C)c3ccc(OC)cc3)[C@@H]2C)c2cc(N3CCOC3=O)ccc21	x	0.8	-9.2	15.7	x	x
SMILES	GSIS activator	PAX8 inh HTS	MLL AF4-AF9 inh	EWS-Fli inh	XiGFP reactiv	PGC1a acetyl inh
CN(C)CC#Cc1ccc([C@@H]2[C@H]3CN(CC4CC4)CCCCN3[C@H]2CO)cc1	17.6	-20.4	26.3*	-5.8	0.2	-3.2
COc1ccc(CN(CCN(C)C)c2ccccn2)cc1	-0.4	82.8*!	-3.1	1.1	0.2	2.2
CCCNC1=C(N(C(C)=O)c2cccc(F)c2)C(=O)c2ccccc2C1=O	-24.9	108.8*	7.2	6.8	1.1	8.1
O=C(NCC1CCCO1)C1CCC(N2C(=O)c3ccccc3C2=O)CC1 (centres undefined)	80.6*	x	x	x	x	9.3
CCOc1ccc(S(=O)(=O)N2CCOCC2)cc1NC(=O)C1=COCCO1	41.0*	-16.8	-3.2	11.6	-0.1	x
CN1CCN(C2CCN(Cc3ccc(O)c4ncccc34)CC2)CC1	x	6.6	47.1*	-1.3	0.2	x
CCOc1ccc(CCNC(=O)c2cc(C)on2)cc1OCC	55.0*	-1.3	0.5	x	0.0	1.4
COc1ccccc1C(=O)Nc1ccc2c(c1)OC[C@H](C)N(C)C[C@H](C)[C@@H](OC)CN(C)C2=O	1.1	7.0	-0.7	2.8	-0.3	-1.7
C[C@@H]1CN([C@@H](C)CO)C(=O)CCCn2nncc2CO[C@H]1CN(C)C(=O)NC1CCCC1	14.3	x	x	x	0.3	x
CC1(C(=O)NCc2ccco2)Cc2c(-c3ccccc3)ccnc2O1 (centres undefined)	-6.1	10.1	2.7	59.4*	0.5	-33.8
Cc1ccc(S(=O)(=O)Nc2ccc3c(c2)CC(=O)N([C@@H](C)CO)C[C@@H](C)[C@H](CN(C)Cc2ccc(Cl)c(Cl)c2)O3)cc1	-11.3	92.0*	0.0	19.4	0.1	-7.5
COCCn1c(C)cc(C(=O)CSc2n[nH]c(N)n2)c1C	x	-18.3	x	x	x	0.0
O=C(Cn1cncn1)c1ccc(Cl)cc1	17.6	6.0	3.4	6.6	0.4	1.1
Cc1onc(C(=O)N2CCN(C(c3ccccc3)c3ccccc3)CC2)c1[N+](=O)[O-]	3.6	97.5*	7.2	27.5	0.0	x
Cn1nnnc1Sc1ncnc2scc(-c3ccccc3)c12	45.4*	91.3*	x	x	x	-6.4
COC(=O)C[C@H]1CC[C@H]2[C@H](COc3ccc(NC(=O)Nc4ccc(C#N)cc4)cc3C(=O)N2C)O1	0.3	3.8	-12.8	41.9	0.4	-6.0
CO[C@H]1CN(C)C(=O)c2cc(NC(=O)Nc3cc(F)ccc3F)ccc2OC[C@@H](C)N(C(=O)c2cnccn2)C[C@H]1C	-17.6	-1.8	1.9	3.1	0.2	-2.4
CC(C)=NNc1ncnc2nc[nH]c12	x	70.4*	-2.2	-1.5	0.0	-6.7
CC(C)NC(=O)N(C)C[C@@H]1OCCCC[C@@H](C)Oc2ccc(NC(=O)C3CCCCC3)cc2C(=O)N([C@H](C)CO)C[C@@H]1C	18.0	-11.9	-16.8	x	0.0	7.6
COc1ccc(-n2nc3cc(C)c(NC(C)=O)cc3n2)cc1	38.6	-135.0	-0.7	50.6*	0.0	x
COCC(=O)Nc1ccc2c(c1)[C@H]1C[C@@H](CC(=O)N3CCc4ccccc4C3)O[C@H](CO)[C@H]1O2	3.2	x	-1.0	7.7	0.1	-2.3
COc1ccc(C#Cc2ccc([C@H]3[C@H](CO)N4CCCCN(Cc5ccccc5F)C[C@@H]34)cc2)cc1	18.4	-35.2	32.0*	8.5	0.3	-12.5
